PMC2982901 (Cancer chemotherapy and pharmacology, 2010)
“And” between values parts separate entries of the source, which are not always exact repeats. Equal values may be shown once. Read-outs that look alike come from different tables or passages of the source. One block for each compound: values may come before it.

Key:
[1] = tested on: Panc-1 xenografts; settings: Panc-1 xenograft; for Median T–C: two tumor volume doublings
[2] = tested on: SF-295 xenografts; settings: SF-295 xenograft, i.p. 5/2/5 schedule vs irinotecan i.v. Q4D×3
[3] = tested on: HT29 xenografts; settings: HT29 xenograft, i.p. 5/2/5 schedule vs irinotecan i.v. Q4D×3
[4] = tested on: NCI-H460 xenografts; settings: NCI-H460 xenograft, i.p. 5/2/5 schedule vs irinotecan i.v. Q4D×3
[5] = tested on: Panc-1 cells; test: Growth inhibition assay, Panc-1 cells; format: cell-based, human; settings: for IC50 vs. BACPT: ratio of IC50 to that of BACPT; for IC90 vs. BACPT: ratio of IC90 to that of BACPT
[6] = tested on: Panc-1 cells; test: Drug interaction assay with gemcitabine in Panc-1 cells; format: cell-based, human; settings: for Dose reduction index: gemcitabine followed 24 h by BACPT, Panc-1
In short: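 Panc-1 cells were grown in DMEM with 10% FBS and seeded at 3,000 cells/well. Gemcitabine was given first, then the test compound 24 h later. Exposure was 3 days, followed by 2 days in drug-free medium. Survival was read by ATP assay, with seven dose levels per curve in triplicate. Interaction was analysed by the Chou combination-index method as a function of fraction affected (fa = 0.5 is the IC50).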

[7] = tested on: SK-N-MC neuroblastoma cell line; test: Growth inhibition assay, SK-N-MC neuroblastoma cells; format: cell-based, human
[8] = tested on: SK-N-BE(2c) neuroblastoma cell line; test: Growth inhibition assay, SK-N-BE; format: cell-based, human
[9] = tested on: NGP neuroblastoma cell line; test: Growth inhibition assay, NGP neuroblastoma cells; format: cell-based, human
[10] = tested on: IMR-32 histocultures; test: Histoculture assay, IMR-32; format: cell-based, human; settings: hypoxic (1.5% O2) and acidic (pH 6.8), results not shown
[11] = tested on: MCF-7 cells; settings: MCF-7 cells cultured at pH 6.8 vs. 7.4; cited from earlier work
[12] = tested on: IMR-32 neuroblastoma cell line; test: Growth inhibition assay, IMR-32 neuroblastoma cells; format: cell-based, human
[13] = 8.0 mg/kg i.p., 5/2/5 schedule, 8 mg/kg
[14] = read-out: IC50 (nM) pH 7.4, pH 7.4
[15] = read-out: IC50 (nM) pH 6.8, pH 6.8
[16] = 60 mg/kg i.v., Q4D×3 schedule, 60 mg/kg

Compound: 7-butyl-10-amino-camptothecin-(20S) β-alanine-lysine [BACPTDP]
- Median survival ([1]; 4.5 mg/kg i.p., 5/2/5 schedule): 27.4 ± 2.0 days
- TFS ([1]; 4.5 mg/kg i.p., 5/2/5 schedule): 0
- Median T–C ([1]; 4.5 mg/kg i.p., 5/2/5 schedule): 10.9 days
- Median survival [1, 13]: 67 days and 66.7 ± 7.8 days
- TFS (tumor-free animals at 95 days) [1, 13]: 2/6 and 2
- Median T–C ([1]; 8.0 mg/kg i.p., 5/2/5 schedule): 60.0 days
- antitumor activity relative to irinotecan [2]: comparable to irinotecan
- antitumor activity relative to irinotecan [3]: comparable to irinotecan
- antitumor activity relative to irinotecan [4]: comparable to irinotecan

- IC50 (nM) ([5]; Panc-1 cells): inactive
Compound: C#Cc1cccc(Nc2ncnc3cc(OCCOC)c(OCCOC)cc23)c1 [Erlotinib]

- IC50 (nM) ([5]; Panc-1 cells): inactive
Compound: Cn1nnc2c(C(N)=O)ncn2c1=O [Temozolomide]

Compound: CCCCc1c2c(nc3ccc(N)cc13)-c1cc3c(c(=O)n1C2)COC(=O)C3(O)CC (stereo not drawn) [BACPT, 7-Butyl-10-amino-camptothecin]
- Dose reduction index ([6]; Fraction affected 0.2): 2.0
- Dose reduction index ([6]; Fraction affected 0.3): 5.3
- Dose reduction index ([6]; Fraction affected 0.4): 11.0
- Dose reduction index ([6]; Fraction affected 0.6): 38.0
- Dose reduction index ([6]; Fraction affected 0.7): 69.1
- Dose reduction index ([6]; Fraction affected 0.8): 133.8
- interaction in combination with gemcitabine (combination index) ([6]; Panc-1, molar ratio 100:1 gemcitabine:BACPT, median effect analysis): additive (CI = 1) to synergistic (CI < 1)
- Fold increase at acidic pH ([7]; pH 6.8 vs 7.4): 8
- IC50 [7, 14]: 0.001 nM
- Fold increase at acidic pH ([8]; pH 6.8 vs 7.4): 5
- IC50 [8, 15]: 0.019 nM
- IC50 [8, 14]: 0.099 nM
- Fold increase at acidic pH ([9]; pH 6.8 vs 7.4): 49
- IC50 [9, 15]: 26 nM
- IC50 [9, 14]: 1290 nM
- IC50 ([5]; Panc-1 cells): 4 nM
- IC90 ([5]; Panc-1 cells): 86 nM
- IC50 vs. BACPT ([5]; Panc-1 cells): 1
- IC90 vs. BACPT ([5]; Panc-1 cells): 1
- IC50 [10]: 200 nM
- increase in potency at acidic pH [11]: ~15 fold
- Fold increase at acidic pH ([12]; IMR-32, pH 6.8 vs 7.4): 12
- IC50 ([12]; read-out: IC50 (nM) pH 6.8, IMR-32, pH 6.8): 127 nM
- IC50 ([12]; read-out: IC50 (nM) pH 7.4, IMR-32, pH 7.4): 1390 nM

Compound: Nc1ncn([C@H]2C[C@H](O)[C@@H](CO)O2)c(=O)n1 [Decitabine]
- IC50 ([5]; Homo sapiens, PANC-1): 69000 nM
- IC90 (nM) ([5]; Panc-1 cells): not achieved
- IC50 vs. BACPT ([5]; Panc-1 cells): 16,963

- IC50 ([5]; Homo sapiens, PANC-1): 9180 nM
- IC90 ([5]; Homo sapiens, PANC-1): 97600 nM
- IC50 vs. BACPT ([5]; Panc-1 cells): 2,257
- IC90 vs. BACPT ([5]; Panc-1 cells): 1,136
Compound: O=c1[nH]cc(F)c(=O)[nH]1 [5-Flurouracil]

- IC50 ([5]; Homo sapiens, PANC-1): 23 nM
- IC90 ([5]; Homo sapiens, PANC-1): 117 nM
- IC50 vs. BACPT ([5]; Panc-1 cells): 6
- IC90 vs. BACPT ([5]; Panc-1 cells): 1
Compound: Nc1ccn([C@@H]2O[C@H](CO)[C@@H](O)C2(F)F)c(=O)n1 [Gemcitabine]
- Dose reduction index ([6]; Fraction affected 0.2): 1.0
- Dose reduction index ([6]; Fraction affected 0.3): 1.6
- Dose reduction index ([6]; Fraction affected 0.4): 2.3
- Dose reduction index ([6]; Fraction affected 0.5 (IC50)): 3.1
- Dose reduction index ([6]; Fraction affected 0.6): 3.9
- Dose reduction index ([6]; Fraction affected 0.7): 4.8
- Dose reduction index ([6]; Fraction affected 0.8): 5.8

- IC50 ([5]; Homo sapiens, PANC-1): 103 nM
- IC90 (nM) ([5]; Panc-1 cells): not achieved
- IC50 vs. BACPT ([5]; Panc-1 cells): 25
Compound: CCC1=C[C@@H]2CN(C1)Cc1c([nH]c3ccccc13)[C@@](C(=O)OC)(c1cc3c(cc1OC)N(C)[C@H]1[C@@](O)(C(=O)OC)[C@H](OC(C)=O)[C@]4(CC)C=CCN5CC[C@]31[C@@H]54)C2 [Vinorelbine]

- IC50 ([5]; Homo sapiens, PANC-1): 651 nM
- IC90 ([5]; Homo sapiens, PANC-1): 8750 nM
- IC50 vs. BACPT ([5]; Panc-1 cells): 160
- IC90 vs. BACPT ([5]; Panc-1 cells): 102
Compound: COc1cc([C@@H]2c3cc4c(cc3[C@@H](O[C@@H]3O[C@@H]5CO[C@@H](C)O[C@H]5[C@H](O)[C@H]3O)[C@H]3COC(=O)[C@H]23)OCO4)cc(OC)c1O [Etoposide]

- IC50 ([5]; Homo sapiens, PANC-1): 68800 nM
- IC90 (nM) ([5]; Panc-1 cells): not achieved
- IC50 vs. BACPT ([5]; Panc-1 cells): 16,916
Compound: Nc1ncn([C@@H]2O[C@H](CO)[C@@H](O)[C@H]2O)c(=O)n1 [5-Azacytidine]

Compound: CCc1c2c(nc3ccc(O)cc13)-c1cc3c(c(=O)n1C2)COC(=O)[C@]3(O)CC [SN-38]
- IC50 [10]: 10000 nM

- IC50 ([5]; Homo sapiens, PANC-1): 6890 nM
- IC90 ([5]; Homo sapiens, PANC-1): 13200 nM
- IC50 vs. BACPT ([5]; Panc-1 cells): 1,693
- IC90 vs. BACPT ([5]; Panc-1 cells): 154
Compound: Cc1nc(Nc2ncc(C(=O)Nc3c(C)cccc3Cl)s2)cc(N2CCN(CCO)CC2)n1 [Dasatinib]

Compound: CCc1c2c(nc3ccc(OC(=O)N4CCC(N5CCCCC5)CC4)cc13)-c1cc3c(c(=O)n1C2)COC(=O)[C@]3(O)CC [CPT-11, irinotecan]
- Maximum body weight loss (%) ([1]; 40 mg/kg i.v., Q4D×3 schedule): 2%
- Median survival ([1]; 40 mg/kg i.v., Q4D×3 schedule): 35.0 ± 9.3 days
- TFS ([1]; 40 mg/kg i.v., Q4D×3 schedule): 0
- Maximum body weight loss (%) ([1]; 60 mg/kg i.v., Q4D×3 schedule): 6%
- TFS ([1]; 60 mg/kg i.v., Q4D×3 schedule): 0
- Median survival [1, 16]: 31.4 ± 1.5 days
- TFS [1, 16]: no tumor-free animals
